Data reported in the EternaBench riboswitch data.

Test system: MS2 coat protein
Assay: apparent Kd, MS2 coat protein; higher = weaker binding; RNA-MaP array; FMN 200 µM where present
Procedure, shortened: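 The apparent Kd is the median of filtered binding-curve fits, one per cluster, to green signal normalised to red-channel RNA signal and control-cluster median Fmax. The clusters were on Illumina sequencing chips, and stalled E. coli RNA polymerase had transcribed the designs on them. Titration used SNAP-549-labelled MS2 coat protein from 0.7 or 1.5 nM, doubling to 3 µM, without and then with constant ligand, in 100 mM Tris-HCl pH 7.5, 80 mM KCl, 4 mM MgCl2, BSA, DTT, yeast tRNA and Tween-20.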

[1] = designed as: OFF switch for flavin mononucleotide, no ligand
[2] = ligand present: flavin mononucleotide, designed as: OFF switch for flavin mononucleotide
[3] = designed as: ON switch for flavin mononucleotide, no ligand
[4] = ligand present: flavin mononucleotide, designed as: ON switch for flavin mononucleotide

Sequence | apparent Kd [1] [nM] | apparent Kd [2] [nM] | apparent Kd [3] [nM] | apparent Kd [4] [nM]
ACGAUGUCAGGAUAUCGAUCACGGGUCUGAAGACACGUGUUUGAGAAGGGACAUGAGGAUCACCCAUGUGUCUC | 122 | 314 | – | –
ACGCAUUGCCUUUGGUAGUGCGUUACAUGAGGAUCACCCAUGUAGGAUAUGGUAGGCAAAGCUUACCAGAAGGACAUGAUAAUU | 49.5 | 238 | – | –
ACGCCCUGAGGAUAUCUUAUGCCGCACAUGAGGAUCACCCAUGUUCUCCUCCGGGCUCCGAGAGAAGGCAGGCCCA | 8.82 | 10.2 | – | –
ACGCUUUGGGAGAAGGUACGUUAAUUAUUUUCCACAUGAGGAUCACCCAUGUAAGGAUAUCCCGGCGUGAAAUAGGCUACAGCA | 6.71 | 8.08 | – | –
ACGCUUUGGGAGAAGGUACUUUAAAAUUUUUCCACAUGAGGAUCACCCAUGUAAGGAUAUCCCAUCGUUAAAUAUUCUACAGCA | 8.98 | 7.26 | – | –
ACGGCUAACCCAGUUUGAAUCUCAAGAAGGGUACACUGGGCAAGGUACAUGAGGAUCACCCAUGUACAGGAUAUUGAGAUGAGA | 48.4 | 74 | – | –
ACGGUGGUCACAGGAUAUCCGGCCCGCGUGCCUGGAGAAGGGUGACUCAGAACCACAUGAGGAUCACCCAUGUGCCUUGCCGUA | – | – | 92.1 | 31.9
ACGGUGGUCACAGGAUAUCCGGCGCGCGUGCCUGGAGAAGGGUGACUCAGAACCACAUGAGGAUCACCCAUGUGCCUUGCCGUA | – | – | 169 | 49.2
ACGGUUGGGACAGGAUAUGUAACCGGGAUUCUAGUUUCGUCCGUGACAUGAGGAUCACCCAUGUUACAGAAGGGUUCUAAAUCG | 189 | 234 | – | –
ACGUAACGGUGCGCGAGUGGACGGAGAAGGCAGACAUGAGGAUCACCCAUGUGAGCCUGCUAUUCUGAGGAUAUCCGUCCGCAC | 38.9 | 254 | – | –
ACGUCGAGCCAGAAGGCAACAUGAGGAUCACCCAUGUAGUCCGGCUCGUGUUGAGGAUAUGGCACCCGCGCUGAAGGCGCAGGU | 5.43 | 7.55 | – | –
ACGUUUAAUACAGGAUAUGUUAAUAUACAAUAGAUUGGAUAUUACUUAAUUACAGAAGGGUAGAACAUGAGGAUCACCCAUGUA | – | – | 329 | 239
ACUAAACGAGGAUAUACUGACAGGCCUCAGGCAUACAUCAAACAUGAGGAUCACCCAUGUAGAAGGCGUAAACU | 32.8 | 32.8 | – | –
ACUAAUAAGUGAGGAUAUACAUAAUUCAUAUCAGUAGAAGGCACAAUCCUCUUUACAUGAGGAUCACCCAUGUUAUAUAUAUAA | 73.8 | 194 | – | –
ACUAGAUGAGGAUAUACACAUUUUAGUGUUCCUCUAGAUUAACAUGAGGAUCACCCAUGUAGAAGGCAUCAUUU | 78.5 | 231 | – | –
ACUAGAUGAGGAUAUGCAUAUUUUCGUGUUCUUCUAGAUUAACAUGAGGAUCACCCAUGUAGAAGGCGUCAAUA | 16.1 | 18.9 | – | –
ACUAGAUGAGGAUAUGCAUGUUUUCAUGUUCUUCUAGAUUAACAUGAGGAUCACCCAUGUAGAAGGCGUCUUUU | 21.4 | 32 | – | –
ACUAUACGAGGAUAUACUGACAGGCCUCAGGCAUACAUCAAACAUGAGGAUCACCCAUGUAGAAGGCGUAUACU | 30.4 | 68.1 | – | –
ACUAUACGAGGAUAUACUGUCAGGCCUCAGACAUAAAUAAGACAUGAGGAUCACCCAUGUAGAAGGCGUUUACU | 31.3 | 48 | – | –
ACUAUACGAGGAUAUACUGUCGGGCCUCGGACAUACAUACGACAUGAGGAUCACCCAUGUAGAAGGCGUUUACU | 30.4 | 68.4 | – | –
ACUCCUCCUGUUAGGAUAUGCAUCGGGCUUCCGCAGCAGAAGGAACAUGAGGAUCACCCAUGUCAAAUAAAAUC | 19.6 | 155 | – | –
ACUCGGAGCUGGCGACAGAAGACAUGAGGAUCACCCAUGUAGAGAAGGAGCCCUGGGACCGGUGGCUAGGAUAUUUACAUCGGU | 6.9 | 12.3 | – | –
ACUCUACAUGAGGAUCACCCAUGUCGAGCCCAUCAAGGAUAUGGGUCUUGAUCGCGGGUGCCAGAAGGUGAUGGUU | – | – | 43.9 | 47.1
ACUGCCACAGGAUAUACGAAACUCUUGGGUUCCGCCGUGUGACAUGAGGAUCACCCAUGUAGAAGGGUGGCUUA | 606 | 416 | – | –
ACUGGAGCAGGAUAUAUAUGACGUGCUUCGGCACGAAGAUCACAUGAGGAUCACCCAUGUAGAAGGGCUCCAGU | 106 | 813 | – | –
ACUGGUCGAGGAUAUGCAUUCGUGCUUCGGCACGUAAGGUCACAUGAGGAUCACCCAUGUAGAAGGCGACCAGU | 18.2 | 36.9 | – | –
ACUGUCCGAGAGAAGGGAACAUGAGGAUCACCCAUGUUACCUCACCUGGUGACGGAACUCCAAGUUCAGGAUAUCUCGAGCGGU | 4.72 | 6.53 | – | –
ACUGUCGCGUGAGGAUAUGGUCUGCAGUGCUGACCAGAAGGCAUGUCGAUAGACAUGAGGAUCACCCAUGUGGUUAGGGCGGCU | – | – | 619 | 298

Sequence | apparent Kd [1] [nM] | apparent Kd [2] [nM] | apparent Kd [3] [nM] | apparent Kd [4] [nM]
ACUUAUGAAGGAUAUACUAGCGACAUGCACUCAACACACGCACAUGAGGAUCACCCAUGUAGAAGGUCAAACAU | 25.7 | 22.4 | – | –
ACUUGUAAGCAGAAGGCAGUCAUAGUAUUCGUCAUGUAGACAUGAGGAUCACCCAUGUAUAGUACUGAGGAUAUGCUUCGAUAG | 19.3 | 21.7 | – | –
AGAAACCGAGGAUAUACAUGAGGAUCACCCAUGUCAAGCGGCAUCUACCGAACCUUCUGUAGAAGGCGGAAAAC | 19.9 | 22.9 | – | –
AGAAACUACGAGAAGGACAAAAAAGGUGCCGCAAACAUGAGGAUCACCCAUGUAGGAUAUCGUAGUUUCAGGAUCGUGAGAUCA | 16.5 | 98.3 | – | –
AGACCCAUGACAUGAGAUGACAUGAGGAUCACCCAUGUUUACGAGGAUAUGUUGAUGAAACAUCAACAGAAGGUGUAAUGGGCU | 21.2 | 28.9 | – | –
AGAGAGAGCACAGGAUAUCCGCGCACAUGUAGCGGAGAAGGGUGACCUUUUUGCACAUGAGGAUCACCCAUGUCCAGCACCACA | – | – | 39.7 | 21.7
AGAGAGUGACAGAAGGGCAAGCUCGAAAGCGGAGAACGCGAACGAGCUUGCAGGAUAUGUUGAACAUGAGGAUCACCCAUGUCA | – | – | 7.79 | 6.41
AGAGGACAUGAGGAUCACCCAUGUAAGGAUAUGCGGAGAGUUUGGAGAGGUCGGGUAGGCAGAAGGUACAGGAG | 65.1 | 91.7 | – | –
AGAGUGAUUACCUCGGUCCCACAUGAGGAUCACCCAUGUAACAAGGAUAUCGCUCCAAAUGGAAGUGAGAAGGUGUCUCAUGUC | 27.8 | 42.2 | – | –
AGAUAACACCAGAAGGACAUGAGGAUCACCCAUGUAGGAUAUGGGCAUCACUCGAGAAAGAAAAGACCAAGUGGACACAUGGUC | – | – | 147 | 11
AGAUACAACCAGAAGGACAUGAGGAUCACCCAUGUAGGAUAUGGGUUACACGUGCCUGGGAAGUGUAACGACGCUACGAAGAGU | – | – | 31.4 | 8.3
AGAUACAGGCAGAAGGGUUGGUAAGUUGGGUCAACAGGAUAUGCCUCUGUGACAUGAGGAUCACCCAUGUUACCAAACAGUCUU | – | – | 583 | 49.5
AGAUAGCGAAUAGUAAUAAAAGUACAGGAUAUGUUACAUGAGGAUCACCCAUGUAUUGGGUAAGAACAGAAGGGUACGCUAGAG | 144 | 123 | – | –
AGAUCUACAGGAUAUACAUGAAAGAUCAUCAUGACCCUUCAACAUGAGGAUCACCCAUGUAGAAGGGUAGAUCA | 27.7 | 13.5 | – | –
AGAUGGUGAUGUUAUCUUCGUCGGACAUGAGGAUCACCCAUGUAGGAUAUGCUACUAAAAUAGUAGCAGAAGGACAUGUAUCUU | 104 | 1030 | – | –
AGAUUGCAUGAGGAUAUCGUAUUAGAUAUAAUGCGAGAAGGCAUGACAUGAGGAUCACCCAUGUAGUGUGGGUU | 55.9 | 40.2 | – | –
AGAUUUGUACAUGAGGAUCACCCAUGUUAAUAGGUGGUUGUCAGAAGGCAUUAAUAGAGAUUUAAUGAGGAUAUGAAUUUACAA | – | – | 1420 | 1040
AGAUUUGUACAUGAGGAUCACCCAUGUUAAUAGGUGUUUGUCAGAAGGCAUUAAUAGAGAUUUAAUGAGGAUAUGAAGUUACAA | – | – | 70.3 | 46.3
AGCAGAACGUCAGGAUAUGUGGGUACUUUAGUCACAUGAGGAUCACCCAUGUAGGACUGCGAUCAACAGAAGGGACAAUUAGCA | – | – | 279 | 16.2
AGCAUGCUAGGAUAUACGAAACAUUAGGGUUCUUUGUAUAAACAUGAGGAUCACCCAUGUAGAAGGAGCGUGCA | 46.1 | 169 | – | –
AGCCAAGCAGGAUAUGCACGUAAUAACAUGAGGAUCACCCAUGUGACCGAUUUAUGUUCUGCAGAAGGGCUUGGAA | 60.3 | 63.5 | – | –
AGCGAACAGGCUAACAUGAGGAUCACCCAUGUGGACUCAUGGUAGGAUAUCGGGAAGGAGGAAACCGAGAAGGGCCGGUGAGCA | – | – | 69.8 | 80.9
AGCGCUACGGAAUCAAGGGCAGGCAGAAGGAGCACAUGAGGAUCACCCAUGUGAUCCAGGGAUGGCUAGGAUAUGCGCGCCACG | 26.4 | 26.5 | – | –
AGCGGUGCAGGAUAUGGCCGAUCCCACAUGAGGAUCACCCAUGUAAAUAAAAUAAGAUCUCCAGAAGGGCAUCGCA | 30.4 | 15.6 | – | –
AGCGUACAUGUUAGGAUAUGCUGUAGGAAUACUCAGCAGAAGGAACAUGAGGAUCACCCAUGUUUGUCCGUUCU | 14.5 | 23.9 | – | –
AGCGUGUAAGGAUAUACGUCGGAUAGCGAAUGCUGUCCGUAGUAGAAGGUACAUGAGGAUCACCCAUGUGUCCA | 25.1 | 94.1 | – | –
AGCUACGUUUCGUAGCAGCUAGGUGAGGAUAUCCUUAACAUGAGGAUCACCCAUGUAUAGCCAUGGGAGAAGGCGCCUAGAAAG | – | – | 723 | 55.3
